Columns and labels:
Enterococcus faecium = experiment: Antibacterial activity against Enterococcus faecium DSMZ 20477 after 18 to 24 hrs by broth dilution method; type: functional
Staphylococcus aureus [1] = experiment: Antibacterial activity against Staphylococcus aureus CIP 7625 after 18 to 24 hrs by broth dilution method; type: functional
Klebsiella pneumoniae = experiment: Antibacterial activity against Klebsiella pneumoniae CIP82.91 after 18 to 24 hrs by broth dilution method; type: functional
Acinetobacter baumannii = experiment: Antibacterial activity against Acinetobacter baumannii ATCC 19606 after 18 to 24 hrs by broth dilution method; type: functional; conditions: ATCC 19606 = CIP 70.34 = JCM 6841
Pseudomonas aeruginosa = experiment: Antibacterial activity against Pseudomonas aeruginosa CIP100720 after 18 to 24 hrs by broth dilution method; type: functional
Klebsiella aerogenes = experiment: Antibacterial activity against Enterobacter aerogenes ATCC 13048 after 18 to 24 hrs by broth dilution method; type: functional
Escherichia coli = experiment: Antibacterial activity against Escherichia coli CIP54.8 after 18 to 24 hrs by broth dilution method; type: functional
Staphylococcus aureus [2] = experiment: Antibacterial activity against Staphylococcus aureus SA1199 after 18 to 24 hrs by broth dilution method; type: functional
Staphylococcus aureus [3] = experiment: Antibacterial activity against Staphylococcus aureus SA1199B over-expressing NorA after 18 to 24 hrs by broth dilution method; type: functional
HepG2 = experiment: Cytotoxicity against human HepG2 cells assessed as reduction in cell viability after 24 hrs by WST1 assay; type: cell-based; conditions: hepg2, 24 h
Outline: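 Human hepatocyte HepG2 cultures were exposed to test material. IC50 was taken as the concentration giving a 50% decrease in cell respiration relative to the untreated control culture.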

Row | Compound | MIC (Enterococcus faecium) | MIC (Staphylococcus aureus [1]) | MIC (Klebsiella pneumoniae) | MIC (Acinetobacter baumannii) | MIC (Pseudomonas aeruginosa) | MIC (Klebsiella aerogenes) | MIC (Escherichia coli) | MIC (Staphylococcus aureus [2]) | MIC (Staphylococcus aureus [3]) | Activity (HepG2)
1 | CCCC[P+](CCCC)(CCCC)CCCCCCOCc1ccc(N(c2ccccc2)c2ccccc2)cc1.[Cl-] | 1 µg/mL | 1 µg/mL | 16 µg/mL | 16 µg/mL | 32 µg/mL | 16 µg/mL | 16 µg/mL | 0.5 µg/mL | 0.5 µg/mL | 
2 | CCCCCC[P+](CCCCCC)(CCCCCC)CCCCCCCCCCOCc1ccc(N(c2ccccc2)c2ccccc2)cc1.[Br-] | 8 µg/mL | 2 µg/mL | 32 µg/mL | 16 µg/mL | 64 µg/mL | > 64 µg/mL | 32 µg/mL | 1 µg/mL | 2 µg/mL | 
3 | CCCCCC[P+](CCCCCC)(CCCCCC)CCCCCCOCc1ccc(N(c2ccccc2)c2ccccc2)cc1.[Cl-] | 4 µg/mL | 2 µg/mL | > 64 µg/mL | > 64 µg/mL | 16 µg/mL | > 64 µg/mL | > 64 µg/mL | 2 µg/mL | 2 µg/mL | 0.09%
4 | CCCCCCCC[P+](CCCCCCCC)(CCCCCCCC)CCCCCCOCc1ccc(N(c2ccccc2)c2ccccc2)cc1.[Cl-] | 16 µg/mL | 8 µg/mL | > 64 µg/mL | > 64 µg/mL | > 64 µg/mL | > 64 µg/mL | > 64 µg/mL | 8 µg/mL | 8 µg/mL | 
5 | CCCCCC[P+](CCCCCC)(CCCCCC)CCCCCCOCc1ccc(N(c2ccccc2)c2ccccc2)cc1.[Br-] | 4 µg/mL | 2 µg/mL | 64 µg/mL | 64 µg/mL | 64 µg/mL | > 64 µg/mL | > 64 µg/mL | 2 µg/mL | 2 µg/mL | 
6 | CCCCCC[P+](CCCCCC)(CCCCCC)CCCCCCOCc1ccc(N(c2ccc(COCCCCCC[P+](CCCCCC)(CCCCCC)CCCCCC)cc2)c2ccc(COCCCCCC[P+](CCCCCC)(CCCCCC)CCCCCC)cc2)cc1.[Cl-].[Cl-].[Cl-] | 4 µg/mL | 2 µg/mL | 16 µg/mL | 16 µg/mL | > 64 µg/mL | 64 µg/mL | 32 µg/mL | 2 µg/mL | 2 µg/mL | 4.28%
7 | CCCCCC[P+](CCCCCC)(CCCCCC)CCCCCCOCc1ccc(N(c2ccccc2)c2ccc(COCCCCCC[P+](CCCCCC)(CCCCCC)CCCCCC)cc2)cc1.[Cl-].[Cl-] | 2 µg/mL | 2 µg/mL | 16 µg/mL | 16 µg/mL | 64 µg/mL | > 64 µg/mL | 32 µg/mL | 2 µg/mL | 2 µg/mL | 4.16%

— ChEMBL document CHEMBL4184285, “Antibacterial activities of mono-, di- and tri-substituted triphenylamine-based phosphonium ionic liquids” (Bioorg Med Chem Lett, 2018)
